Experimental data: the M2OR odorant receptor database

Molecular target: T1, OR5M3 (Homo sapiens) (UniProt Q8NGP4)
T1 sequence (whole entry): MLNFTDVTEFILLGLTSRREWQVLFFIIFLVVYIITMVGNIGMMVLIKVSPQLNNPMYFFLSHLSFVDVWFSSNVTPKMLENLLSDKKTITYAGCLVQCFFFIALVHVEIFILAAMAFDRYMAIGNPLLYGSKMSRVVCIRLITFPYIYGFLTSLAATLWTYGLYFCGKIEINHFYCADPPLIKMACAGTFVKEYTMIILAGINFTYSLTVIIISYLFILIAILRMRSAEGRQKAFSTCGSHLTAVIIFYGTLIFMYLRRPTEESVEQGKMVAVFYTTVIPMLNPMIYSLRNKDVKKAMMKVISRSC
Details: stereoisomer not certain
In short: (§1)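 Whether a receptor–molecule pair is responsive (active) rests on the original authors' judgment that its measured signal was statistically different from baseline. Pairs without that judgment are non-responsive (inactive). Sources used varied assay methods, commonly transient luciferase assays in mammalian cell lines.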

Compound	odorant receptor agonist call;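 further: active if original authors judged signal statistically different from baseline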
CCC(=O)O	inactive
CCCCCCCCC1CCC(=O)O1 (centres undefined)	inactive
CCOC(=O)C(C)C	inactive
C=CC(=O)CC	inactive
CCCC1CCCC(=O)O1 (centres undefined)	inactive
CCCCCC=CC=CC=O	inactive
CCCCCC=CC=O	inactive
CCCCCCCCCO	inactive
CCCCCCC=CC=O	inactive
CCC=CCC=O	inactive
CC(=O)c1ccc(C)cc1	inactive
CC(C)CCO	inactive
CCCCCCCCCC(=O)OCC	inactive
CCc1cccc(O)c1	inactive
CCCCC(C)CCC(=O)O (centres undefined)	inactive
CCCCCC(C)O (centres undefined)	inactive
CCCCC(=O)O	inactive
CCCC=CC=O	inactive
C=C1CCC2CC1C2(C)C (centres undefined)	inactive
CCOC(=O)C1CCCCC1	inactive

Compound	odorant receptor agonist call;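 further: active if original authors judged signal statistically different from baseline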
CSSSC	inactive
C=CC(=C)CCC=C(C)C	inactive
C=C(C)C1CC=C(C)CC1 (centres undefined)	inactive
CCCCCCO	inactive
CCC=CCCC=CCO	inactive
CCOC(=O)CCC(C)C	inactive
COc1ccc2ccc(=O)oc2c1	inactive
CCC(C)CCC(=O)[O-] (centres undefined)	inactive
CCCCCCCCC=CC=O	inactive
CCCCC1OC(=O)CC1C (centres undefined)	inactive
COC(=O)C(C)C	inactive
COc1ccc(C)cc1O	inactive
CCC(=O)C1=NCCC1	inactive
CCCCC=CC=CC=O	inactive
CCOC(C)=O	inactive
COCCC(C)(C)S	inactive
C=Cc1ccc(O)c(OC)c1	inactive
CCCC(S)CCO (centres undefined)	inactive
Cc1ccc(O)cc1	inactive

Molecular target: T2, OR5P3 (Homo sapiens) (UniProt Q8WZ94)
T2 sequence (whole entry): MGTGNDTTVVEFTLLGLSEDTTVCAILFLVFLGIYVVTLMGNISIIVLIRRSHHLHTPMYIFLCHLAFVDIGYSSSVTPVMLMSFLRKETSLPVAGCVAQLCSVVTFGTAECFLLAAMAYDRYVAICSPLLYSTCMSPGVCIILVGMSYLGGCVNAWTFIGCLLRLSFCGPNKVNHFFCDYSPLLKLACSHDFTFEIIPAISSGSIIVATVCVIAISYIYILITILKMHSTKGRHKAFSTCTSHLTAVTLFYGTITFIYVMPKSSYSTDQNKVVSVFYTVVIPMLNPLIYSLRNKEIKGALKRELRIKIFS
Details: stereoisomer not certain
In short: as §1

Compound	odorant receptor agonist call;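 further: active if original authors judged signal statistically different from baseline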
CCC(=O)O	inactive
CCOC(=O)C(C)C	inactive
CCCCCCCCCO	inactive
CCCCC(=O)O	inactive
CCCCCCO	active
